Reference: ChEMBL document CHEMBL1649552 (2009)
In brackets after ≈: the same amount, converted by molar mass.

Key:
Format in all cases: functional
Streptococcus pneumoniae [1] = experiment: Antibacterial activity against Streptococcus pneumoniae assessed as resistant isolates by CLSI M100-S17 method
In short: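 Clinical isolates were tested by CLSI broth microdilution in frozen, in-house-prepared 96-well panels of the test agent and comparator agents. MICs were read and classed as susceptible, intermediate or resistant using CLSI M100-S17 breakpoints. The value is the share of isolates in each category.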

Streptococcus pneumoniae [2] = experiment: Antibacterial activity against Streptococcus pneumoniae by CLSI M100-S17 method
Streptococcus pneumoniae [3] = experiment: Antibacterial activity against Streptococcus pneumoniae assessed as susceptible isolates by CLSI M100-S17 method
In short: (§1)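 CLSI broth microdilution on clinical isolates, using frozen in-house-prepared panels of test and comparator agents. MICs were read after 20 to 24 h incubation at 35°C in ambient air. Susceptible/intermediate categories were assigned by CLSI M100-S17 guidelines.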

Streptococcus pneumoniae [4] = experiment: Antibacterial activity against Streptococcus pneumoniae assessed as intermediate isolates by CLSI M100-S17 method; in short: as §1
Moraxella catarrhalis = experiment: Antibacterial activity against Moraxella catarrhalis by CLSI M100-S17 method
Streptococcus pyogenes [5] = experiment: Antibacterial activity against Streptococcus pyogenes by CLSI M100-S17 method
Streptococcus agalactiae [6] = experiment: Antibacterial activity against Streptococcus agalactiae assessed as susceptible isolates by CLSI M100-S17 method; in short: as §1
Streptococcus pyogenes [7] = experiment: Antibacterial activity against Streptococcus pyogenes assessed as susceptible isolates by CLSI M100-S17 method; in short: as §1
Streptococcus agalactiae [8] = experiment: Antibacterial activity against Streptococcus agalactiae by CLSI M100-S17 method
Enterococcus faecalis [9] = experiment: Antibacterial activity against Enterococcus faecalis assessed as susceptible isolates by CLSI M100-S17 method
Staphylococcus aureus [10] = experiment: Antibacterial activity against methicillin-resistant Staphylococcus aureus by CLSI M100-S17 method
Staphylococcus aureus [11] = experiment: Antibacterial activity against methicillin-resistant Staphylococcus aureus assessed as susceptible isolates by CLSI M100-S17 method
Enterococcus faecium [12] = experiment: Antibacterial activity against Enterococcus faecium assessed as intermediate isolates by CLSI M100-S17 method
Enterococcus faecium [13] = experiment: Antibacterial activity against Enterococcus faecium by CLSI M100-S17 method
[14] = test system: Staphylococcus epidermidis; experiment: Antibacterial activity against methicillin-susceptible Staphylococcus epidermidis by CLSI M100-S17 method
[15] = test system: Staphylococcus epidermidis; experiment: Antibacterial activity against methicillin-susceptible Staphylococcus epidermidis assessed as resistant isolates by CLSI M100-S17 method
Staphylococcus aureus [16] = experiment: Antibacterial activity against methicillin-resistant Staphylococcus aureus assessed as intermediate isolates by CLSI M100-S17 method
[17] = test system: Staphylococcus epidermidis; experiment: Antibacterial activity against methicillin-resistant Staphylococcus epidermidis by CLSI M100-S17 method
[18] = test system: Staphylococcus epidermidis; experiment: Antibacterial activity against methicillin-resistant Staphylococcus epidermidis assessed as intermediate isolates by CLSI M100-S17 method
Staphylococcus aureus [19] = experiment: Antibacterial activity against methicillin-resistant Staphylococcus aureus assessed as resistant isolates by CLSI M100-S17 method
Enterococcus faecalis [20] = experiment: Antibacterial activity against Enterococcus faecalis by CLSI M100-S17 method
[21] = test system: Staphylococcus epidermidis; experiment: Antibacterial activity against methicillin-resistant Staphylococcus epidermidis assessed as susceptible isolates by CLSI M100-S17 method
Enterococcus faecalis [22] = experiment: Antibacterial activity against Enterococcus faecalis assessed as intermediate isolates by CLSI M100-S17 method
Enterococcus faecalis [23] = experiment: Antibacterial activity against Enterococcus faecalis assessed as resistant isolates by CLSI M100-S17 method
Staphylococcus aureus [24] = experiment: Antibacterial activity against methicillin-susceptible Staphylococcus aureus assessed as susceptible isolates by CLSI M100-S17 method
Staphylococcus aureus [25] = experiment: Antibacterial activity against methicillin-susceptible Staphylococcus aureus by CLSI M100-S17 method
Enterococcus faecium [26] = experiment: Antibacterial activity against Enterococcus faecium assessed as susceptible isolates by CLSI M100-S17 method
Staphylococcus aureus [27] = experiment: Antibacterial activity against methicillin-susceptible Staphylococcus aureus assessed as intermediate isolates by CLSI M100-S17 method
[28] = test system: Staphylococcus epidermidis; experiment: Antibacterial activity against methicillin-susceptible Staphylococcus epidermidis assessed as intermediate isolates by CLSI M100-S17 method
[29] = test system: Staphylococcus epidermidis; experiment: Antibacterial activity against methicillin-resistant Staphylococcus epidermidis assessed as resistant isolates by CLSI M100-S17 method
[30] = test system: Staphylococcus epidermidis; experiment: Antibacterial activity against methicillin-susceptible Staphylococcus epidermidis assessed as susceptible isolates by CLSI M100-S17 method
Staphylococcus aureus [31] = experiment: Antibacterial activity against methicillin-susceptible Staphylococcus aureus assessed as resistant isolates by CLSI M100-S17 method

CO/N=C(\C(=O)N[C@@H]1C(=O)N2C(C(=O)O)=C(CSc3nc(=O)c(O)nn3C)CS[C@H]12)c1csc(N)n1 [CEFTRIAXONE]
Activity (Streptococcus pneumoniae [1]): 0.1% | MIC50 (Streptococcus pneumoniae [2]): ≤ 0.06 µg/mL | MIC90 (Streptococcus pneumoniae [2]): 0.12 µg/mL (≈ 0.216 µM) | Activity (Streptococcus pneumoniae [3]): 99.7% | Activity (Streptococcus pneumoniae [4]): 0.2%

C[C@H]1COc2c(N3CCN(C)CC3)c(F)cc3c(=O)c(C(=O)O)cn1c23.C[C@H]1COc2c(N3CCN(C)CC3)c(F)cc3c(=O)c(C(=O)O)cn1c23.O [LEVOFLOXACIN]
Activity (Streptococcus pneumoniae [1]): 0.6% | MIC50 (Streptococcus pneumoniae [2]): 0.5 µg/mL | MIC90 (Streptococcus pneumoniae [2]): 1 µg/mL | Activity (Streptococcus pneumoniae [3]): 99.4% | Activity (Streptococcus pneumoniae [4]): 0%

CC1(C)S[C@@H]2[C@H](NC(=O)Cc3ccccc3)C(=O)N2[C@H]1C(=O)O [PENICILLIN G]
Activity (Streptococcus pneumoniae [1]): 5% | MIC50 (Moraxella catarrhalis): > 8 µg/mL | MIC90 (Moraxella catarrhalis): > 8 µg/mL | MIC (Streptococcus pyogenes [5]): ≤ 0.03 µg/mL | MIC50 (Streptococcus pyogenes [5]): ≤ 0.03 µg/mL | MIC90 (Streptococcus pyogenes [5]): ≤ 0.03 µg/mL | MIC50 (Streptococcus pneumoniae [2]): 0.06 µg/mL (≈ 0.179 µM) | MIC90 (Streptococcus pneumoniae [2]): 0.25 µg/mL (≈ 0.748 µM) | Activity (Streptococcus pneumoniae [3]): 79.3% | Activity (Streptococcus agalactiae [6]): 100% | Activity (Streptococcus pyogenes [7]): 100% | Activity (Streptococcus pneumoniae [4]): 15.7% | MIC50 (Streptococcus agalactiae [8]): 0.06 µg/mL (≈ 0.179 µM) | MIC90 (Streptococcus agalactiae [8]): 0.25 µg/mL (≈ 0.748 µM)

CN[C@H](CC(C)C)C(=O)N[C@H]1C(=O)N[C@@H](CC(N)=O)C(=O)N[C@H]2C(=O)N[C@H]3C(=O)N[C@H](C(=O)N[C@H](C(=O)O)c4cc(O)cc(O)c4-c4cc3ccc4O)[C@H](O)c3ccc(c(Cl)c3)Oc3cc2cc(c3O[C@@H]2O[C@H](CO)[C@@H](O)[C@H](O)[C@H]2O[C@H]2C[C@](C)(N)[C@H](O)[C@H](C)O2)Oc2ccc(cc2Cl)[C@H]1O [VANCOMYCIN]
Activity (Enterococcus faecalis [9]): 100% | MIC50 (Staphylococcus aureus [10]): 1 µg/mL (≈ 0.69 µM) | MIC90 (Staphylococcus aureus [10]): 1 µg/mL (≈ 0.69 µM) | MIC50 (Streptococcus pyogenes [5]): 0.5 µg/mL (≈ 0.345 µM) | MIC90 (Streptococcus pyogenes [5]): 0.5 µg/mL (≈ 0.345 µM) | Activity (Staphylococcus aureus [11]): 100% | Activity (Enterococcus faecium [12]): 0% | MIC50 (Enterococcus faecium [13]): 0.5 µg/mL (≈ 0.345 µM) | MIC90 (Enterococcus faecium [13]): > 32 µg/mL | MIC90 [14]: 2 µg/mL (≈ 1.38 µM) | Activity [15]: 0% | Activity (Staphylococcus aureus [16]): 0% | MIC90 [17]: 2 µg/mL (≈ 1.38 µM) | Activity [18]: 0% | Activity (Staphylococcus aureus [19]): 0% | MIC50 (Enterococcus faecalis [20]): 1 µg/mL (≈ 0.69 µM) | MIC90 (Enterococcus faecalis [20]): 2 µg/mL (≈ 1.38 µM) | MIC50 (Streptococcus pneumoniae [2]): ≤ 0.25 µg/mL | MIC90 (Streptococcus pneumoniae [2]): 0.25 µg/mL (≈ 0.173 µM) | Activity [21]: 100% | Activity (Enterococcus faecalis [22]): 0% | Activity (Streptococcus pneumoniae [3]): 100% | Activity (Enterococcus faecalis [23]): 0% | Activity (Streptococcus pyogenes [7]): 100% | Activity (Staphylococcus aureus [24]): 100% | MIC50 (Staphylococcus aureus [25]): 1 µg/mL (≈ 0.69 µM) | MIC90 (Staphylococcus aureus [25]): 1 µg/mL (≈ 0.69 µM) | Activity (Enterococcus faecium [26]): 87.9% | MIC50 (Streptococcus agalactiae [8]): ≤ 0.25 µg/mL | MIC90 (Streptococcus agalactiae [8]): 0.25 µg/mL (≈ 0.173 µM) | Activity (Staphylococcus aureus [27]): 0% | Activity [28]: 0% | Activity [29]: 0% | Activity [30]: 100% | Activity (Staphylococcus aureus [31]): 0%
